Test results from ChEMBL document CHEMBL1151482, “Phenolic constituents from the stem bark of Magnolia officinalis” (J Nat Prod, 2009).
In brackets after ≈: the same amount, converted by molar mass.

Columns and labels:
[1] = Inhibition of NADPH oxidase-mediated ROS production in LPS-stimulated mouse BV2 cells after 20 mins by flow cytometry; format: cell-based; conditions: BV-2, 20 min
Summary of the method: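 BV2 cells preloaded with 2′,7′-dichlorofluorescin diacetate, exposed to test agents for 20 min, then LPS-stimulated; H2O2 quantified 30 min later by flow cytometry, expressed as mean channel fluorescence; IC50 from concentration-response curves.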

[2] = system: Radical scavenging activity; assay: Antioxidant activity assessed as DPPH free radical scavenging activity; format: functional
Summary of the method: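 Diluted drugs combined with DPPH solution in microplate; absorbance read at 517 nm; IC50 derived from concentration-response curves.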

BV-2 = assay: Antiinflammatory activity in mouse BV2 cells assessed as inhibition of LPS-induced NO production after 24 hrs by Griess reagent method; format: functional, cell-based; conditions: BV-2, 24 h
Summary of the method: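 Microglial BV2 cells treated with test agents, then stimulated with LPS (0.5 µg/mL); nitrite accumulated in medium over 24 h measured with Griess reagent as NO readout; IC50 taken from concentration-response curves.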

IC50 [1]	IC50 [2]	IC50 (BV-2)	SMILES
20.6 µg/mL (≈ 85 µM)	27.6 µg/mL (≈ 114 µM)	0.5 µg/mL (≈ 2.06 µM)	C=CCc1cc(-c2cc(O)ccc2O)ccc1O [MAGNATRIOL B]
–	21.6 µg/mL (≈ 89.2 µM)	1.2 µg/mL (≈ 4.95 µM)	C=CCc1ccc(O)c(-c2cc(O)ccc2O)c1 [RANDAIOL]
–	–	9.2 µg/mL (≈ 36.2 µM)	C=CCc1ccc(O)c(-c2cc(C=O)ccc2O)c1 [MAGNALDEHYDE]
